Results on ten molecules are retold here after ChEMBL document CHEMBL1131084, “3-Alkyl ethers of clocinnamox: delayed long-term mu-antagonists with variable mu efficacy” (J Med Chem, 1998).

Each structure is given as a SMILES string. Active and inactive are the calls of the source. The rule behind the calls is not given here.

Assay [1] concerns Mus musculus. Kind of assay: Comparison of the antinociceptive agonist/antagonist profile of activity by Tail Flick vs morphine test (sc administration); inactive up to 30 mg/kg. The class given is functional, organism-based. Details: dose 30 mg/kg.
In assay [2] the test system is Mus musculus. The experiment in a line: Antagonism of morphine antinociceptive ED50 by the compound. Onset and Duration of morphine antagonist action in the mouse tail flick assay at a Pretreatment time of 72 hours.(sc administration). Format: functional. Put shortly: (§1)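 Mice, tail flick test. Ether given sc (vehicle: distilled water, 5% aqueous DMSO or 5% hydroxypropyl-β-cyclodextrin), then morphine; pretreatment intervals from the standard 30 min up to 72 h. Antagonism taken as the shift in morphine antinociceptive ED50.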
For orientation: Thermal pain tests record how soon the animal reacts.

For assay [3], the species on record is Mus musculus. Kind of assay: Antagonist selectivity after a 24-h pretreatment period, in the mouse abdominal stretch assay using Bremazocine as the agonist. Format: functional, Abdomen. Put shortly: (§2)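 Mice, acetic acid abdominal stretch assay. Ether 32 mg/kg sc given 24 h beforehand (vehicle sterile water with 16% MeOH and 1% HCl). Agonist (morphine 3.2 mg/kg, BW373U86 10 mg/kg, or bremazocine) given sc 15 min before ip acetic acid. Read-out is % antagonism of the agonist effect.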

The test system of assay [4] is Mus musculus. The experiment in a line: Antagonism of morphine antinociceptive ED50 by the compound. Onset and Duration of morphine antagonist action in the mouse tail flick assay at a Pretreatment time of 24 hours.(sc administration). Format: functional. An outline of the steps: as §1
For assay [5], the target named is Mu-type opioid receptor (Rattus norvegicus, UniProt P33535). The experiment in a line: In vitro binding affinity against Opioid receptor mu 1 (DAMGO) opioid receptor in rat brain homogenates. The class given is tissue-based. Put shortly: (§3)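 Crude membranes from brain minus cerebellum, homogenized in 50 mM Tris, pH 7.4. Radioligands [3H]DAMGO 2 nM (μ), [3H]DPDPE 1.8 nM (δ), [3H]U69,593 1.1 nM (κ). Nonspecific binding defined with 10 μM naloxone. Compounds from DMSO stock; final DMSO ≤0.1%.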
Mu-type opioid receptor, sequence (P33535 whole entry): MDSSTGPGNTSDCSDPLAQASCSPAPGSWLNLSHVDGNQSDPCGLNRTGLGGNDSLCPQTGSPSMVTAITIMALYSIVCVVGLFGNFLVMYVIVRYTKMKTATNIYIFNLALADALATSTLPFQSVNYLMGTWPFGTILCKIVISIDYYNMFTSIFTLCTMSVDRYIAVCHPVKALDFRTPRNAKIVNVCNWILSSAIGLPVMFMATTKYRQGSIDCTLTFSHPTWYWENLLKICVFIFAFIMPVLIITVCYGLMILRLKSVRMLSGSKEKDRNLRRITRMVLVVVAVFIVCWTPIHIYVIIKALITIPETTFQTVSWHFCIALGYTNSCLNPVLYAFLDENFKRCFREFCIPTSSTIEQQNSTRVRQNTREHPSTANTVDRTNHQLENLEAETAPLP

Assay [6] concerns Mus musculus. Kind of assay: Antagonism of morphine antinociceptive ED50 by the compound. Onset and Duration of morphine antagonist action in the mouse tail flick assay at a Pretreatment time of 36 hours.(sc administration). Format: functional. Put shortly: as §1
The subject of assay [7] is Mus musculus. Kind of assay: Antagonism of morphine antinociceptive ED50 by the compound. Onset and Duration of morphine antagonist action in the mouse tail flick assay at a Pretreatment time of 6 hours.(sc administration). Format: functional. Put shortly: as §1
The subject of assay [8] is Mus musculus. Kind of assay: Comparison of the antinociceptive agonist/antagonist profile of activity by tail flick test (sc administration); inactive up to 30 mg/kg. Format: functional, organism-based. Also on record: dose 30 mg/kg. Put shortly:
(§4)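 Mice, phenylquinone abdominal stretch, hot plate or tail flick tests. Compounds given sc in distilled water, 5% aqueous DMSO or 5% hydroxypropyl-β-cyclodextrin.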

In assay [9] the test system is Mus musculus. Kind of assay: Antagonist selectivity after a 24-h pretreatment period, in the mouse abdominal stretch assay using BW373U86 (10 mg/kg) as the agonist. Format: functional, Abdomen. An outline of the steps: as §2
The subject of assay [10] is Mus musculus. Kind of assay: Antagonist selectivity after a 24-h pretreatment period, in the mouse abdominal stretch assay using morphine (3.2 mg/kg) as the agonist. Format: functional, Abdomen. Put shortly: as §2
Assay [11] has as its system Mus musculus. The experiment in a line: Comparison of the antinociceptive agonist/antagonist profile of activity by Phenylquinone-abdominal stretch test.(sc administration). The class given is functional. Put shortly: as §4
Assay [12] deals with Delta-type opioid receptor (Rattus norvegicus, UniProt P33533). The experiment in a line: In vitro binding affinity against Opioid receptor delta 1 (DPDPE) in rat brain homogenates. Format: tissue-based. An outline of the steps: as §3
Delta-type opioid receptor, sequence (P33533 whole entry): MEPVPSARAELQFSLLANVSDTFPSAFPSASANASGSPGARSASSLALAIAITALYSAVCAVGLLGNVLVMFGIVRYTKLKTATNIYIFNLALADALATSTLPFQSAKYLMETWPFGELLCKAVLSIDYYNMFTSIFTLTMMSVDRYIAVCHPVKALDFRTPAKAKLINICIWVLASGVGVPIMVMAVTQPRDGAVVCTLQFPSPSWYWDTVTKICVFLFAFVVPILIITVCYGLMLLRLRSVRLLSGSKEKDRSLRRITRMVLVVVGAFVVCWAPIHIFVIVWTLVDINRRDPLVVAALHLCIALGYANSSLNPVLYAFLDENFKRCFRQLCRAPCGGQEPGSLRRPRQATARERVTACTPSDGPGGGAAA
Assay [13] concerns Mus musculus. Kind of assay: Antagonism of morphine antinociceptive ED50 by the compound. Onset and Duration of morphine antagonist action in the mouse tail flick assay at a Pretreatment time of 2 hr. (30 mg/kg sc administration). Format: functional. An outline of the steps: as §1
Assay [14] deals with Kappa-type opioid receptor (Rattus norvegicus, UniProt P34975). Kind of assay: In vitro binding affinity against Opioid receptor kappa 1 in rat brain homogenates. Format: tissue-based. An outline of the steps:
as §3

The subject of assay [15] is Mus musculus. Kind of assay: Comparison of the antinociceptive agonist/antagonist profile of activity byhot plate test (sc administration); inactive up to 20 mg/kg. The class given is functional, organism-based. Details: dose 20 mg/kg. Put shortly: as §4
For assay [16], the system named is Mus musculus. The experiment in a line: Comparison of the antinociceptive agonist/antagonist profile of activity byhot plate test.(sc administration). The class given is functional. An outline of the steps:
as §4

The test system of assay [17] is Mus musculus. Kind of assay: Effect of antagonist (beta-FNA, 32 mg/kg for a pretreatment time of 24 h) on the inhibition of acetic acid-induced abdominal stretches by the compound (10 mg/kg sc). Format: functional, Abdomen. An outline of the steps: (§5)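 Mice, acetic acid abdominal stretch assay (stretches induced by ip acetic acid). Ether 10 mg/kg sc, given after a selective antagonist: β-FNA 32 mg/kg at 24 h, naltrindole 10 mg/kg at 15 min, or nor-BNI 32 mg/kg at 24 h beforehand. Read-out is % antagonism.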

The test system of assay [18] is Mus musculus. The experiment in a line: Effect of antagonist (Nor-BNI, 32 mg/kg for a pretreatment time of 24 h) on the inhibition of acetic acid-induced abdominal stretches by the compound (10 mg/kg sc). Format: functional, Abdomen. An outline of the steps:
as §5

Assay [19] has as its system Mus musculus. Kind of assay: Effect of antagonist (Naltrindole, 10 mg/kg for a pretreatment time of 15 min)on the inhibition of acetic acid-induced abdominal stretches by the compound (10 mg/kg sc). The class given is functional, Abdomen. Put shortly:
as §5

Assay [20] is filed under the species Mus musculus. The experiment in a line: Antinociceptive potency determined by mouse tail withdrawal assay. Format: functional. An outline of the steps:
(§6)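 Mice, tail withdrawal test in 50 °C water. Ethers dissolved in sterile water containing 16% MeOH and 1% HCl and injected sc. ED50 in mg/kg and % MPE reported; means ± SEM from 6 animals.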

Assay [21] relates to Mus musculus. The experiment in a line: Comparison of the antinociceptive agonist/antagonist profile of activity by Tail Flick vs morphine test.(Inactive up to 30 mg/kg; sc administration). Format: functional, organism-based. Details: dose 30 mg/kg.
Assay [22] relates to Mus musculus. The experiment in a line: Comparison of the antinociceptive agonist/antagonist profile of activity by tail flick test.(sc administration). The class given is functional. An outline of the steps:
as §4

The species entered for assay [23] is Mus musculus. Kind of assay: Percent MPE was evaluated in mouse tail withdrawal assay. The class given is functional. An outline of the steps:
as §6

Assay [24] deals with Mus musculus. Kind of assay: Comparison of the antinociceptive agonist/antagonist profile of activity by Tail Flick vs morphine test.(sc administration). Format: functional.
Assay [25] concerns Mus musculus. The experiment in a line: Comparison of the antinociceptive agonist/antagonist profile of activity by hot plate test.(sc administration); inactive up to 20 mg/Kg. The class given is functional, organism-based. Put shortly:
as §4

The test system of assay [26] is Mus musculus. Kind of assay: Percent MPE was evaluated in mouse tail withdrawal assay at 32 mg/kg. The class given is functional. An outline of the steps:
as §6

Assay [27] deals with Mus musculus. Kind of assay: Comparison of the antinociceptive agonist/antagonist profile of activity by Tail Flick vs morphine test.(sc administration) inactive up to 30 mg/kg. Details: dose 30 mg/kg. The class given is functional, organism-based.
The test system of assay [28] is Mus musculus. The experiment in a line: Comparison of the antinociceptive agonist/antagonist profile of activity by hot plate test.(sc administration).

Kappa-type opioid receptor, sequence (P34975 whole entry): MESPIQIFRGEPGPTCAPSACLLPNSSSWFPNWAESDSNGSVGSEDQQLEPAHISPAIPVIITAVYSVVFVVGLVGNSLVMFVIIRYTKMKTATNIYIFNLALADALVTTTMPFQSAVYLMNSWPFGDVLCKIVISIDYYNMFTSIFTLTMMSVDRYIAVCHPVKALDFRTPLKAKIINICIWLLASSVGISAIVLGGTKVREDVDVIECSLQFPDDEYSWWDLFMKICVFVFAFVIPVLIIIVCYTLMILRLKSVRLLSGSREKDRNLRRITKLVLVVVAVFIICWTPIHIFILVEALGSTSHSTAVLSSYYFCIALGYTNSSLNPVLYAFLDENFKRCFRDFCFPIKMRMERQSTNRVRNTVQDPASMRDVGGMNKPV

As usually defined, the ED50 is the dose at which the effect has come halfway, by size or by number of responders. A word on the Ki: it is the equilibrium dissociation constant of an inhibitor or competing ligand from its target. Higher therefore signals lower affinity. Turning to `O=C(/C=C/c1ccc(Cl)cc1)N[C@@]12CCC(=O)[C@@H]3Oc4c(OCC5CC5)ccc5c4[C@@]31CCN(CC1CC1)[C@@H]2C5`, the ED50 entry in [1], in assay [8] and in assay [15] was “inactive” each time. Besides, the AD50 came to 11.39 mg/kg in [2], 3.41 mg/kg in assay [4], 6.82 mg/kg in assay [6] and 0.97 mg/kg in assay [7]. The Antagonism in assay [3] was 19%; in [9] it was 0%; in assay [10] it was 100%; in assay [13], 57%. For the same molecule, the results for the Ki in assay [5], in assay [12] and in assay [14] were 7.6 nM, 56.5 nM and 131 nM, respectively. Also, the ED50 in assay [11] was 6.7 mg/kg.
As for `C#CCOc1ccc2c3c1O[C@H]1C(=O)CC[C@@]4(NC(=O)/C=C/c5ccc(Cl)cc5)[C@@H](C2)N(CC2CC2)CC[C@]314`, the Antagonism in [2] was 36%; in [3], 7%; in [17] it was 100%; in assay [18], 4.8%; in assay [19], 3.9%; in assay [9], 38%. Moreover, the Antagonism in assay [10] stood at 96%; in assay [13] it was 17%. The ED50 turned out to be 0.3 mg/kg in assay [16], 6.3 mg/kg in [20], 1.2 mg/kg in assay [22] and 0.3 mg/kg in assay [11]. Also, the AD50 was 4.06 mg/kg in [4], 3.02 mg/kg in assay [6] and 14.11 mg/kg in assay [7]. Also, the Ki is 1.6 nM in assay [5], 21.3 nM in assay [12] and 19.1 nM in [14]. In [21], the ED50 result was “inactive”. Besides, the MPE in assay [23] stood at 100%.
On to `O=C(/C=C/c1ccc(Cl)cc1)N[C@@]12CCC(=O)[C@@H]3Oc4c(O)ccc5c4[C@@]31CCN(CC1CC1)[C@@H]2C5` [CLOCINNAMOX], for which the Ki worked out at 9 nM in [5], 12.5 nM in [12] and 5.4 nM in assay [14].
As for `COC(=O)COc1ccc2c3c1O[C@H]1C(=O)CC[C@@]4(NC(=O)/C=C/c5ccc(Cl)cc5)[C@@H](C2)N(CC2CC2)CC[C@]314`, the Ki is 7.6 nM in [5], 24.8 nM in assay [12] and 95.4 nM in [14].
In the case of `COc1ccc2c3c1O[C@H]1C(=O)CC[C@@]4(NC(=O)/C=C/c5ccc(Cl)cc5)[C@@H](C2)N(CC2CC2)CC[C@]314`, the ED50 was found to be 6 mg/kg in [24] and 0.2 mg/kg in assay [11]. Further, the ED50 result in assay [8] and in assay [25] was “inactive” throughout.
For the molecule `C=CCOc1ccc2c3c1O[C@H]1C(=O)CC[C@@]4(NC(=O)/C=C/c5ccc(Cl)cc5)[C@@H](C2)N(CC2CC2)CC[C@]314`, the Ki in assay [5] was found to be 8.9 nM; in assay [12] it was 65.4 nM; in assay [14] it was 17.9 nM. Moreover, in [20], it took a dose of 11.1 mg/kg to reach the 50% effect level (ED50). Also, the MPE in assay [23] is given as 100%.
For `CCCOc1ccc2c3c1O[C@H]1C(=O)CC[C@@]4(NC(=O)/C=C/c5ccc(Cl)cc5)[C@@H](C2)N(CC2CC2)CC[C@]314`, in [26], the MPE worked out at 35%. The Ki in assay [5] was found to be 24.6 nM; in [12], 82.6 nM; in assay [14] it was 19.1 nM.
Consider `CC(C)Oc1ccc2c3c1O[C@H]1C(=O)CC[C@@]4(NC(=O)/C=C/c5ccc(Cl)cc5)[C@@H](C2)N(CC2CC2)CC[C@]314`, for which the Ki in [5] was found to be 59.8 nM; in assay [12] it was 96.4 nM; in [14] it was 14.9 nM.
Regarding `N#CCOc1ccc2c3c1O[C@H]1C(=O)CC[C@@]4(NC(=O)/C=C/c5ccc(Cl)cc5)[C@@H](C2)N(CC2CC2)CC[C@]314`, the inhibition constant (Ki) in assay [5] came out at 12.4 nM; in [12], 89.5 nM; in [14], 18 nM. This molecule also registered an ED50 in [20] of 20.8 mg/kg. The same molecule gave an MPE in [23] of 78%.
As to `CN1CC[C@]23c4c5ccc(O)c4O[C@H]2[C@@H](O)C=C[C@H]3[C@H]1C5` [MORPHINE], the figures for the ED50 in [20] and in assay [28] were 17.9 mg/kg and 0.9 mg/kg, respectively. For the same molecule, in assay [23], the MPE is 100%. For the same molecule, in assay [27], the ED50 result is “inactive”.
